Measured values pooled from the literature.
Protocols differ between the studies behind these lines.
Target: Mitogen-activated protein kinase kinase kinase 1 (MAP3K1, Homo sapiens, UniProt Q13233)

CN(C)c1nccc(-c2cnc3ncccn23)n1  remaining binding (binding; 1 µM): 100%
O=C(NCC1CCOCC1)c1n[nH]cc1NC(=O)c1c(F)cccc1F  remaining binding (binding; competition with immobilised ligand; 1 µM): 75%
CNC(=O)Nc1ccc2c(c1)CC[C@@]21OC(=O)N(CC(=O)N(Cc2ccc(F)cc2)[C@@H](C)C(F)(F)F)C1=O  remaining binding (cell-free assay; competition with immobilised ligand; 1 µM): 68%
COc1ccnn2ncc(-c3ccnc(N(C)C)n3)c12  remaining binding (binding; 1 µM): 100%
C[C@H](NC(=O)c1cnc2n1[C@](C)(Cc1ccc(C#N)cc1)C(=O)N2c1cc(Cl)c(F)c(Cl)c1)C(=O)NC1(c2ccccn2)CC1  remaining binding (cell-free assay; competition with immobilised ligand; 1 µM): 100%
CN(CCCC(F)(F)F)c1nccc(-c2cnn3ncccc23)n1  remaining binding (binding; 1 µM): 75%
O=C(NCCCN1CCOCC1)c1ccc(Nc2ncc(Cl)c(-c3ccc(Cl)s3)n2)cc1  remaining binding (binding; competition with immobilised ligand; 1 µM): 100%
CCN1CCN(Cc2ccc(C(=O)Nc3ccc(C)c(Oc4ccc5c(c4)CC(=O)N5)c3)cc2C(F)(F)F)CC1  remaining binding (binding; competition with immobilised ligand; 1 µM): 100%
c1cnn2ncc(-c3ccnc(N4CCC45COC5)n3)c2c1  remaining binding (binding; 1 µM): 76%
COc1ccc2c(c1)O[C@@H](c1ccc(OC)c(OC)c1)C[C@H]2NC(=O)C1(c2ccc3c(c2)OC(F)(F)O3)CC1  remaining binding (cell-free assay; competition with immobilised ligand; 1 µM): 77%
Cc1cnn2ncc(-c3ccnc(N(C)C)n3)c2c1  remaining binding (binding; 1 µM): 91%
FC(F)(F)Oc1cccc(-c2cnc3ccc(-c4ccncc4)nn23)c1  remaining binding (cell-free assay; competition with immobilised ligand; 5 µM): 80%
COc1ncc2cc3ccccc3nc2c1C#N  remaining binding (cell-free assay; competition with immobilised ligand; 5 µM): 99%
O=C(N1CCS(=O)(=O)CC1)N1C[C@H](c2ccc(OC(F)(F)F)cc2)C[C@H](c2nc(C3CC3)no2)C1  remaining binding (cell-free assay; competition with immobilised ligand; 1 µM): 100%
COc1cnc(Nc2cccc(S(N)(=O)=O)c2)nc1N1CCN(c2ccccc2)C(=O)C1  remaining binding (binding; competition with immobilised ligand; 1 µM): 96%
Cc1cnc(Nc2ccc(C(=O)N3CCC(N4CCCC4)CC3)cc2)nc1-c1cc2ccccc2s1  remaining binding (binding; competition with immobilised ligand; 1 µM): 70%
C[C@H]1CCN(c2nccc(-c3cnn4ncccc34)n2)C1  remaining binding (binding; 1 µM): 83%
O=C1NC(c2ccccn2)Sc2ccccc21 (stereo not shown)  remaining binding (cell-free assay; competition with immobilised ligand; 1 µM): 55%
O=C(c1ccc(Nc2ncc(Cl)c(-c3cc4ccccc4s3)n2)cc1)N1CCC(N2CCCC2)CC1  remaining binding (binding; competition with immobilised ligand; 1 µM): 79%
N[C@H]1CCN(c2nccc(-c3cnn4ncccc34)n2)C1  remaining binding (binding; 1 µM): 98%
CO[C@@H](C)c1c(Nc2ccc([C@H](N(C)C(=O)C3CCS(=O)(=O)CC3)C(F)(F)F)cc2)cnc2cc(Cl)nn12  remaining binding (cell-free assay; competition with immobilised ligand; 1 µM): 100%
CNC(=O)[C@@H]1CC[C@@H](n2c(-c3ccc4cnccc4c3)nc3ccc(C(=O)NCc4cccc(C(N)=O)c4)cc32)C1  remaining binding (binding; competition with immobilised ligand; 1 µM): 95%
